# In ChEMBL document CHEMBL1128602, “Potent in vitro and in vivo inhibitors of platelet aggregation based upon the Arg-Gly-Asp sequence of fibrinogen. (Aminobenzamidino)succinyl (ABAS) series of orally active fibrinogen receptor antagonists” (J Med Chem, 1995):
# How the values were obtained:
# Canis familiaris [1] = assay: Duration of action to obtain >20% ex vivo collagen induced platelet aggregation was reported, after 10 mg/kg (post-ig) into dogs; duration of time >6, <24; assay type: functional, Canis lupus familiaris
# How it was run: (§1)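 Ester prodrugs dosed orally by capsule to conscious beagle dogs (n = 2). Citrated cephalic-vein blood (2 mL) drawn before and at set times after dosing for 24 h or until back to baseline. PRP made by spinning at 260g for 6 min. Aggregation induced with equine tendon collagen (final 33 μg/mL) at 37 °C and followed for 3 min. Duration is the time with >20% inhibition versus predose control.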
# Canis familiaris [2] = assay: Duration of action to obtain >20% ex vivo collagen induced platelet aggregation was reported, after 5 mg/kg (post-ig) into dogs.; assay type: functional, Canis lupus familiaris; how it was run: as §1
# Canis familiaris [3] = assay: Duration of action to obtain >20% ex vivo collagen induced platelet aggregation was reported, after 10 mg/kg (post-ig) into dogs.; assay type: functional, Canis lupus familiaris; how it was run: as §1
# [4] = Area under curve was determined by HPLC at a dosage of 2.27 mg/kg administered intravenously by bolus method in dog; assay type: ADME, organism-based, Canis lupus familiaris; design: dose 2.27 mg/kg, route intravenous; details: in vivo, iv
# How it was run: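 Female dogs (7–12 kg, n = 3), fasted 18 h. Aqueous saline solution injected into a radial vein (0.5 mL/kg) over 2–3 min. Femoral vein blood (3.5 mL) taken at 0.25, 0.5, 1, 2, 3, 5, 8, 13 and 24 h, put on ice, centrifuged, plasma held at –20 °C. Acid level in plasma measured by HPLC; AUC by trapezoidal method extrapolated to infinity and back to zero.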
# Canis familiaris [5] = assay: Duration of action to obtain >20% ex vivo collagen induced platelet aggregation was reported, after 20 mg/kg (post-ig) into dogs.; assay type: functional, Canis lupus familiaris; how it was run: as §1
# Canis familiaris [6] = assay: Duration of action to obtain >20% ex vivo collagen induced platelet aggregation was reported, after 20 mg/kg (post-ig) into dogs; duration of time >6, <24; assay type: functional, Canis lupus familiaris; how it was run: as §1
# Canis familiaris [7] = assay: Duration of action to obtain >20% ex vivo collagen induced platelet aggregation was reported, after […] 5 mg/kg orally (post-ig) into dogs.; assay type: functional, Canis lupus familiaris; details: route oral; how it was run: as §1
# Canis familiaris [8] = assay: Duration of action to obtain >20% ex vivo collagen induced platelet aggregation was reported, after 20 mg/kg (post-ig) into dogs; duration of time >3, <6; assay type: functional, Canis lupus familiaris; how it was run: as §1
# Canis familiaris [9] = assay: Duration of action to obtain >20% ex vivo collagen induced platelet aggregation was reported, after 20 mg/kg (post-ig) into dogs; Duration of time >6, < 24; assay type: functional, Canis lupus familiaris; how it was run: as §1
# [10] = Area under curve of acid 2a was determined by HPLC at a dosage of 54.5 mg/kg administered intragastrically by gavage method in dog; assay type: ADME, organism-based; design: dose 54.5 mg/kg, route intragastric; details: in vivo, po
# How it was run: (§2)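 Six female dogs, 7–12 kg, three per group, fasted 18 h. Prodrug ester given intragastrically as aqueous solution (2 mL/kg) by gavage or in gelatin capsule. Blood (3.5 mL) drawn via femoral vein catheter at 0.5, 1, 1.5, 2, 3, 5, 8, 13, 24 and 48 h, kept on ice, centrifuged, plasma stored at –20 °C. Acid measured in plasma by HPLC; AUC by trapezoidal method, extrapolated to infinity and back to zero.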
# Canis familiaris [11] = assay: Area under curve of acid 2a was determined by HPLC at a dosage of 5.45 mg/kg administered intragastrically by capsule method in dog; assay type: ADME, organism-based, Canis lupus familiaris; design: dose 5.45 mg/kg, route intragastric; details: in vivo, po; how it was run: as §2
# Canis familiaris [12] = assay: Area under curve of acid 2a was determined by HPLC at a dosage of 5.45 mg/kg administered intragastrically by gavage method in dog; assay type: ADME, organism-based, Canis lupus familiaris; design: dose 5.45 mg/kg, route intragastric; details: in vivo, po; how it was run: as §2
# Canis familiaris [13] = assay: Area under curve of acid 2a was determined by HPLC at a dosage of 54.5 mg/kg administered intragastrically by capsule method in dog; assay type: ADME, organism-based, Canis lupus familiaris; design: dose 54.5 mg/kg, route intragastric; details: in vivo, po; how it was run: as §2
smiles,measurement,setting,value
CCOC(=O)CC(NC(=O)CCCCc1ccc(C(=N)N)cc1)c1ccccc1 (stereo not drawn),Duration time,Canis familiaris [1],>6 h
CCOC(=O)CC(NC(=O)CCC(=O)Nc1ccc(C(=N)N)cc1)c1cccnc1 (stereo not drawn),Duration time,Canis familiaris [2],>6 h
same,Duration time,Canis familiaris [3],>24 h
C#C[C@H](CC(=O)O)NC(=O)CCC(=O)Nc1ccc(C(=N)N)cc1,AUC,[4],2490 ng·h/mL
C=CC(CC(=O)OCC)NC(=O)CCC(=O)Nc1ccc(C(=N)N)cc1 (stereo not drawn),Duration time,Canis familiaris [5],>24 h
CCOC(=O)CC(C)NC(=O)CCC(=O)Nc1ccc(C(=N)N)cc1 (stereo not drawn),Duration time,Canis familiaris [5],>30 h
CCOC(=O)CC(NC(=O)CCC(=O)Nc1ccc(C(=N)N)cc1)c1ccc(OCC)nc1 (stereo not drawn),Duration time,Canis familiaris [2],<6 h
CCOC(=O)CC(C)NC(=O)CCCCc1ccc(C(=N)N)cc1 (stereo not drawn),Duration time,Canis familiaris [6],>6 h
CCOC(=O)CC(NC(=O)CCC(=O)Nc1ccc(C(=N)N)cc1)c1cnc2ccccc2c1 (stereo not drawn),Duration time,Canis familiaris [2],<6 h
CCOC(=O)CC(Cc1ccccc1)NC(=O)CCC(=O)Nc1ccc(C(=N)N)cc1 (stereo not drawn),Duration time,Canis familiaris [6],>6 h
CCOC(=O)CC(NC(=O)CCC(=O)Nc1ccc(C(=N)N)cc1)c1ccc2c(c1)OCO2 (stereo not drawn),Duration time,Canis familiaris [7],>24 h
CCOC(=O)CC(Cc1ccccc1)NC(=O)CCCCc1ccc(C(=N)N)cc1 (stereo not drawn),Duration time,Canis familiaris [8],>3 h
CCOC(=O)CC(NC(=O)CCC(=O)Nc1ccc(C(=N)N)cc1)c1ccccc1 (stereo not drawn),Duration time,Canis familiaris [9],>6 h
C#C[C@H](CC(=O)OCC)NC(=O)CCC(=O)Nc1ccc(C(=N)N)cc1 [XEMILOFIBAN],AUC,[10],31700 ng·h/mL
same,AUC,Canis familiaris [11],2660 ng·h/mL
same,Duration time,Canis familiaris [3],>24 h
same,AUC,Canis familiaris [12],2730 ng·h/mL
same,AUC,Canis familiaris [13],31200 ng·h/mL
